KCC2 mod: KCC2 (human) Cl- transport modulation. KCC2 cells, thallium flux FluoZin-2 fluorescence. B-score of Tl+ flux slope (higher = more flux/activation; lower = inhibition) at 10 µM. 190,000 tested, 2.2% active;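 active means thallium flux slope and its plate-corrected score both differing from the plate sample mean at a set confidence after two filtering rounds, in either direction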;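 further: slope of fluorescence scaled to starting intensity during 10 to 20 s after thallium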
WT yeast gro inh: growth inhibition of WT yeast, mitochondrial fusion screen. mitochondrial fusion phenotypic screen, WT strain. inhibition, % at 10 µM. 190,000 tested, 2.1% active. AID 1362; in the data active means inhibition above about 58%; tested in S. cerevisiae
Yeast life ext: extends the lifespan of yeast. inhibition of the nicotinamide effect, % at 10 µM. 130,000 tested, 0.68% active. S. cerevisiae growth with nicotinamide, OD615; deaD strain in restrictive glucose medium;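 active means inhibition above a set limit, placed 3 SD over the median of all compounds, cut at about 26% in these data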;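 further: 0% = nicotinamide-treated wells and 100% = cells grown without nicotinamide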
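System: Modified budding yeast, DeaD strain | Buffer or medium: Restrictive glucose medium | Also added: 1.5 mM nicotinamide | Doses: 10 µM single point, 0.25% DMSO | Schedule: 48 h compound exposure at 30 °C, humidified | Detection: Absorbance at 615 nm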
Yeast growth inh: reduces growth of yeast BB579 in restrictive medium. S. cerevisiae BB579 growth, OD615, 48 h. inhibition, % at 10 µM. 140,000 tested, 0.51% active. AID 804;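 active means inhibition above a set limit, 3 SD over the mean compound inhibition, cut at about 44% in these data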
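Test system: DeaD yeast strain BB579 / Buffer or medium: restrictive glucose-based CSMM-D medium / Doses: single 10 µM dose / Schedule: 4 h cell preincubation, 48 h compound exposure, 30 °C humidified / Technique: culture absorbance at 615 nm / Controls: amphotericin B positive control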
RAM inhibit: inhibitors of the yeast RAM network | inhibition, % at 50 µM | 190,000 tested, 1.8% active | S. cerevisiae dse1pr::URA3 reporter, 5-FOA growth OD615, 2 d; analog-sensitive cbk1-as2 kinase mutant strain;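 active means inhibition above a set limit, 3 SD over mean compound inhibition, cut at about 8.4% in these data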;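 further: 0% = DMSO-only wells with no growth and 100% = 10 µM 1-NA-PP1 full growth; inhibition rescues growth on 5-FOA so higher OD means more RAM inhibition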
KCC2 sec1: KCC2 (human) modulation, secondary assay; 3,700 tested, 15% active; AID 1713; HEK293-KCC2, thallium flux, FluoZin2 fluorescence; stronger effect = higher value; shares compounds with KCC2 mod; normalised thallium flux (F/F0 slope) at 10 µM;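 active means thallium flux slope above the same plate's solvent-only control mean plus 3 SD; inconclusive means the two replicate wells disagree; inactive means no significant difference from solvent-only control wells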
KCC2 bumet counter: thallium flux despite bumetanide block in KCC2 cells, secondary assay 3 | shares compounds with KCC2 mod | HEK293-KCC2 + bumetanide/ouabain, thallium flux FluoZin2; stronger effect = higher value | normalized thallium flux at 10 µM | 3,700 tested, 49% active;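 active means thallium entry rate above the same plate's blocked-transporter control wells by more than 3 SD; inconclusive means the two repeat wells disagree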;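 further: raw slope of fluorescence over initial fluorescence between 10 and 20 s after thallium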
KCC2 sec2: KCC2 (human) modulation, second secondary assay; shares compounds with KCC2 mod; HEK293-KCC2, thallium flux FluoZin2 fluorescence; actives lie on both sides; F/F0 rise rate, 10–20 s post-thallium; normalized thallium flux at 10 µM; 3,700 tested, 23% active; AID 1715;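 active means thallium flux slope more than 3 SD above or below the plate's solvent-only control mean, mostly below; inconclusive means the two repeat wells disagreed; inactive means no significant shift from solvent-only controls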;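 further: raw slope with 0.1% DMSO as baseline and bumetanide as block control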
HEK counter1: counter-screen for KCC2 modulators: effect in parental HEK293 cells; AID 1716; thallium flux FluoZin2, ouabain; baseline-ratio fluorescence slope, 10–20 s after thallium; 3,700 tested, 46% active; thallium flux rate (normalised fluorescence) at 10 µM; shares compounds with KCC2 mod;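 active means thallium flux rate significantly above the same plate's solvent-only control wells, beyond their mean plus 3 SD; inconclusive means the two replicate wells gave conflicting results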
KCC2 retest ouab: KCC2 (human) modulation, ouabain retest. 3,700 tested, 48% active. HEK293-KCC2, thallium flux FluoZin2 fluorescence; bidirectional: low = inhibitor, high = activator. raw Tl+ flux slope (below DMSO = inhibition, above = activation) at 10 µM. AID 1717. shares compounds with KCC2 mod;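 active means thallium flux slope beyond 3 SD from same-plate DMSO control mean in most replicates, usually higher, sometimes lower; inconclusive means repeat tests gave conflicting results; inactive means no significant difference from controls in most replicates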;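 further: slope of initial-normalized fluorescence between seconds 10 and 20 after thallium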
HEK counter2: parental HEK flux effect, counter-screen 2; thallium flux slope at 10 µM; 3,700 tested, 33% active; HEK293 parental, thallium flux FluoZin-2 fluorescence slope; shares compounds with KCC2 mod;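 active means thallium flux slope above the same plate's solvent-control mean plus 3 SD in both duplicate wells; inconclusive means duplicate wells that disagreed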;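 further: run without ouabain in cells lacking the KCC2 cotransporter; slope of fluorescence scaled to its starting value between 10 and 20 s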
* hit, by the source's call; ? = inconclusive; . = no result given. Shown are actives, neighbours in structure and some others; about 5.5% of the full set was active somewhere.

SMILES | KCC2 mod | WT yeast gro inh | Yeast life ext | Yeast growth inh | RAM inhibit | KCC2 sec1 | KCC2 bumet counter | KCC2 sec2 | HEK counter1 | KCC2 retest ouab | HEK counter2
COCC(O)CSc1nc(C)[nH]c1[N+](=O)[O-] (stereo not drawn) | -5.2* | -7 | -5 | -39 | 1 | 0.016 | 0.0042 | 0.028 | 0.0072 | 0.016 | 0.0097
OC(COCCOc1ccc(Br)cc1)CN1CCCCC1 (stereo not drawn) | -0.97 | 3 | 0 | -31 | 1 | . | . | . | . | . | .
O=C(CNC(=O)c1cccs1)NC1=NCCS1 | 2.9* | -11 | -5 | -19 | 0 | 0.0057 | 0.0049 | 0.03 | 0.008 | 0.019 | 0.011
O=C(Cn1ccc2ccccc2c1=O)N1CCN(c2cccc(Cl)c2)CC1 | -1.2 | -21 | -4 | -62 | 5 | . | . | . | . | . | .
O=C(NCCc1csc(-c2ccccc2)n1)c1cccs1 | . | 7 | -8 | -19 | 0 | 0.0062 | 0.0041 | 0.023* | 0.0065 | 0.014* | 0.0094
COc1ccccc1Nc1n[nH]c(=S)s1 | -1.8 | -12 | . | . | 1 | . | . | . | . | . | .
O=C(Cc1ccc(Cl)cc1)Nc1cccc(-c2nnc(-c3ccco3)o2)c1 | 0.69 | -2 | -15 | -17 | 4 | . | . | . | . | . | .
Clc1ccccc1C(c1ccccc1)(c1ccccc1)n1ccnc1 | -4.3* | 86 | . | . | -2 | 0.0095 | 0.0054 | 0.033 | 0.0057* | 0.019 | 0.01
CC(C)CNC(=O)c1ccc(COc2ccc(Cl)cc2Cl)o1 | -4* | 5 | -29 | 6 | 2 | 0.0054 | 0.0049 | 0.023* | 0.0062 | 0.013* | 0.0091
CC(=O)c1cc(NC(=O)c2ccc(Cl)cc2)c(=O)oc1/C=C/N(C)C | -3* | 1 | -12 | -31 | 0 | ? | -0.0026* | 0.021* | 0.0027* | 0.008* | 0.0048*
O=C(Nc1cccc2ccccc12)N1CCN(c2ncccn2)CC1 | -4.1* | -7 | . | . | 1 | 0.011 | ? | 0.033 | 0.0084 | 0.018 | 0.011
CCNC(=S)NN=C1c2ccccc2-c2ccccc21 | 34* | 15 | . | . | 2 | 0.018* | 0.051* | 0.033 | 0.067* | 0.047* | 0.016*
OC(Cc1cccnc1)(Cc1cccnc1)c1cc2ccccc2[nH]1 | 0.61 | 0 | -3 | -13 | 2 | . | . | . | . | . | .
O=C(Nc1c(Cl)ccc2nsnc12)c1cccnc1 | 1.4 | 7 | 0 | -11 | 0 | . | . | . | . | . | .
O=C(CN1C(=O)NC(Cc2ccccc2)C1=O)NC(=O)NC1CCCCC1 (stereo not drawn) | -4.6* | 20 | 4 | -15 | 0 | 0.018 | 0.004 | ? | 0.008 | 0.015* | 0.01
COc1cccc2sc(Nc3nnc(-c4ccc(F)cc4)o3)nc12 | . | 2 | 3 | -27 | 0 | . | . | . | . | . | .
COc1ccc(CN(C(=O)c2ccc(-c3ccccc3)[nH]2)C(C(=O)NC(C)(C)C)c2ccncc2)cc1 (stereo not drawn) | -4.9* | 7 | . | . | 0 | 0.0085 | 0.0072 | ? | 0.0073 | 0.016* | 0.01
Cc1[nH]n(-c2ccccc2)c(=O)c1C(=O)c1ccccc1 | 4.4* | . | . | . | . | 0.0056 | 0.0085* | 0.034 | 0.012* | 0.022 | 0.014*
CCOC(=O)c1c(NC(=O)CC2SC(N)=NC2=O)sc2c1CCCC2 (stereo not drawn) | -3.8* | 10 | -12 | -28 | 3 | 0.0066 | 0.0047 | 0.03 | ? | 0.019 | 0.0098
Cc1ccccc1NC(=O)CSc1nc(O)cc(=O)n1C | 0.76 | . | . | . | . | . | . | . | . | . | .
O=C(NCc1ccccn1)C(=O)Nc1nc(C23CC4CC(CC(C4)C2)C3)cs1 | 16* | 71* | . | . | -1 | 0.012 | 0.014* | 0.034 | 0.026* | 0.026* | 0.015*
O=C(N/N=C/c1cc(Br)cc(Br)c1O)c1ccncc1 | -4.5* | -20 | . | . | -2 | 0.0056 | 0.00055* | 0.017* | 0.0028* | 0.0078* | 0.0046*
Cc1cccc(-c2nsc(SCC(=O)NCC3CCCO3)n2)c1 (stereo not drawn) | -0.36 | -16 | . | . | 1 | . | . | . | . | . | .
N#Cc1c(-c2cccs2)cc(-c2cccs2)[nH]c1=O | -0.87 | . | . | . | . | . | . | . | . | . | .
Cc1cccc(N=C2NN=C(c3ccccc3F)CS2)c1C | 11* | 27 | . | . | 2 | 0.011 | 0.013* | 0.037 | 0.018* | 0.026* | ?
SMILES | KCC2 mod | WT yeast gro inh | Yeast life ext | Yeast growth inh | RAM inhibit | KCC2 sec1 | KCC2 bumet counter | KCC2 sec2 | HEK counter1 | KCC2 retest ouab | HEK counter2
C/C(=N/NC(=O)c1ccccc1)C1=C(O)CC(C)(C)CC1=O | -1.3 | 2 | . | . | -1 | . | . | . | . | . | .
O=C(OCC(=O)N1c2ccccc2Sc2ccccc21)c1ccc[n+]([O-])c1 | 0.0061 | -8 | . | . | 1 | . | . | . | . | . | .
O=c1c2ccc(Cl)cc2[nH]c(=S)n1CCCN1CCOCC1 | 6.5* | 1 | . | . | 2 | ? | 0.036* | 0.033 | 0.015* | 0.034* | 0.011*
COc1ccc(-c2c(C)nn3c(N4CCN(Cc5ccccc5)CC4)cc(C)nc23)cc1OC | -2.3 | 15 | -17 | -9 | 1 | . | . | . | . | . | .
C#CCOCCOCCOCCNc1nc(N2CCN(C(=O)[C@H]([C@@H](C)CC)n3cc([C@@H](N)CO)nn3)CC2)nc(N2CCN(C(=O)[C@H](Cc3cc4ccccc4[nH]3)n3cc([C@@H](N)Cc4ccc(O)cc4)nn3)CC2)n1 | 0.87 | . | . | . | . | . | . | . | . | . | .
O=C(CC1SC(=O)N(c2ccccc2)C1=O)Nc1ccccc1 (stereo not drawn) | -0.22 | -7 | 16 | 4 | 8 | . | . | . | . | . | .
CCCc1cc(C(=O)NNC(=S)Nc2cccc(C)c2)cs1 | 31* | 28 | -5 | -8 | 4 | 0.0058 | 0.083* | 0.063* | 0.077* | 0.065* | 0.044*
Cc1ccc(-c2cc(-c3ccccc3)c3c(N)c(S(C)(=O)=O)sc3n2)cc1 | . | 5 | -11 | -31 | 3 | . | . | . | . | . | .
COC(=O)c1sc2nc(C)nc(SCC(=O)N3CCC(C(=O)O)CC3)c2c1C | 0.45 | -14 | . | . | 0 | . | . | . | . | . | .
N#Cc1cccc(NC(=O)CN2C(=O)NC(Cc3ccccc3)C2=O)c1 (stereo not drawn) | -0.21 | . | . | . | . | . | . | . | . | . | .
O=c1c2cc(N3CCOCC3)ccc2[nH]c(=S)n1Cc1ccccn1 | 1.2 | -2 | 0 | -5 | 2 | . | . | . | . | . | .
c1ccc(-c2ncnc3cc4n(c23)CCC4)cc1 | 0.62 | -19 | . | -15 | 2 | . | . | . | . | . | .

High-throughput results from PubChem.
